In ChEMBL document CHEMBL1134690, “Preparation and cytotoxicity toward cancer cells of mono(arylimino) derivatives of beta-lapachone” (2001):

Columns and labels:
Assay type in all cases: functional
NCI-H23 = test: Cytotoxicity against lung NCI-H23 cell lines; details: Homo sapiens
In short: (§1)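 NCI human tumor cell line screen. Growth inhibition was read across a test range of 10^-4 to 10^-8 M. GI50 is the concentration giving 50% growth inhibition.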

DU-145 = test: Cytotoxicity against prostate DU-145 cell lines; details: Homo sapiens; in short: as §1
[1] = test system: Panel (Carcinoma cell lines); test: Mean graph midpoint growth inhibition of human cancer cell lines
In short: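 Mean graph midpoint: the average GI50 across all human cancer cell lines successfully tested (~55) in the NCI screen. Values below or above the 10^-4 to 10^-8 M test range were set to the minimum (10^-8 M) or maximum (10^-4 M) concentration screened.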

MDA-MB-435 = test: Cytotoxicity against breast MDA-MB-435 cell lines; details: Homo sapiens; in short: as §1
OVCAR-5 = test: Cytotoxicity against ovarian OVCAR-5 cell lines; details: Homo sapiens; in short: as §1
SF-295 = test: Cytotoxicity against CNS SF-295 cell lines; details: Homo sapiens; in short: as §1
LOX IMVI = test: Cytotoxicity against melanoma LOXIMVI cell lines; details: Homo sapiens; in short: as §1
SN12C = test: Cytotoxicity against renal SN12C cell lines; details: Homo sapiens; in short: as §1
COLO 205 = test: Cytotoxicity against colon […] cell lines; details: Homo sapiens; in short: as §1
CCRF-CEM = test: Cytotoxicity against leukemia CCRF-CEM cell lines; details: Homo sapiens; in short: as §1

## CC1(C)CCC2=C(O1)c1ccccc1/C(=N/c1ccccc1)C2=O
NCI-H23
  GI50: 1230 nM
DU-145
  GI50: 1560 nM
[1]
  MGM: 1.17 µM
MDA-MB-435
  GI50: 200 nM
OVCAR-5
  GI50: 1810 nM
SF-295
  GI50: 1860 nM
LOX IMVI
  GI50: 220 nM
SN12C
  GI50: 1120 nM
COLO 205
  GI50: 1550 nM
CCRF-CEM
  GI50: 1550 nM

## COc1ccc(/N=C2\C(=O)C3=C(OC(C)(C)CC3)c3ccccc32)cc1
NCI-H23
  GI50: 1170 nM
DU-145
  GI50: 870 nM
[1]
  MGM: 1.15 µM
MDA-MB-435
  GI50: 96 nM
OVCAR-5
  GI50: 12300 nM
SF-295
  GI50: 880 nM
LOX IMVI
  GI50: 890 nM
SN12C
  GI50: 900 nM
COLO 205
  GI50: 1020 nM
CCRF-CEM
  GI50: 1540 nM

## CC1(C)CCC2=C(O1)c1ccccc1C(=O)C2=O [LAPACHONE]
NCI-H23
  GI50: 760 nM
DU-145
  GI50: 1740 nM
[1]
  MGM: 1.12 µM
MDA-MB-435
  GI50: 21400 nM
OVCAR-5
  GI50: 1820 nM
SF-295
  GI50: 1540 nM
LOX IMVI
  GI50: 310 nM
SN12C
  GI50: 1450 nM
COLO 205
  GI50: 1780 nM
CCRF-CEM
  GI50: 1410 nM

## Cc1ccc(/N=C2\C(=O)C3=C(OC(C)(C)CC3)c3ccccc32)cc1
NCI-H23
  GI50: 920 nM
DU-145
  GI50: 1760 nM
[1]
  MGM: 0.89 µM
MDA-MB-435
  GI50: 190 nM
OVCAR-5
  GI50: 2030 nM
SF-295
  GI50: 1260 nM
LOX IMVI
  GI50: 300 nM
SN12C
  GI50: 460 nM
COLO 205
  GI50: 1800 nM
CCRF-CEM
  GI50: 2560 nM

## CC1(C)CCC2=C(O1)c1ccccc1/C(=N/c1ccc([N+](=O)[O-])cc1)C2=O
NCI-H23
  GI50: 18300 nM
DU-145
  GI50: 16800 nM
[1]
  MGM: 15.5 µM
MDA-MB-435
  GI50: 15800 nM
OVCAR-5
  GI50: 14500 nM
SF-295
  GI50: 14900 nM
LOX IMVI
  GI50: 7590 nM
SN12C
  GI50: 15900 nM
COLO 205
  GI50: 16800 nM
CCRF-CEM
  GI50: 19600 nM
